# Measured values as given in article PMC6686180 (Biochemistry, 2018).
# Columns and labels:
# GGTase-I [1] = settings: cited from earlier work
# GGTase-I [2] = target: T1, GGTase-I (Rattus norvegicus, UniProt P53610+Q04631); test: Radiolabel prenylation assay: GGTase-I-catalyzed geranylgeranylation of RhoA; type: biochemical; settings: 25 μM GTP or GDP, RhoA 1.3 μM, GGTase-I 5 nM, without SmgGDS
# RhoA = test: Radiolabel prenylation assay of RhoA with SmgGDS-607; type: biochemical, human
# SmgGDS = settings: cells, cited from earlier work
# GGTase-I [3] = target: T1, GGTase-I; test: Peptide prenylation assay; type: biochemical; settings: GGTase-I 10 nM; for effect on GGTase-I activity with peptide substrate: 5 μM SmgGDS, dansyl-GCLVL, saturating GGPP (10 μM)
# Method in brief: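 GGTase-I (10 nM) and 10 μM GGPP were incubated at 30°C with varied dansyl-GCLVL (RhoA CaaX peptide), with or without SmgGDS (5 μM final) or GDP/GTP (30 μM final). Prenylation-dependent fluorescence (ex 340/em 520 nm) was read every 40 s for 2 h. Initial slopes were converted to velocity, and kcat and KM came from Michaelis-Menten fits of V/E.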
# [4] = Buffer (no additive), GGPP 10 μM, 30°C, fluorescence
# T1 sequence (P53610 whole entry, one chain of several): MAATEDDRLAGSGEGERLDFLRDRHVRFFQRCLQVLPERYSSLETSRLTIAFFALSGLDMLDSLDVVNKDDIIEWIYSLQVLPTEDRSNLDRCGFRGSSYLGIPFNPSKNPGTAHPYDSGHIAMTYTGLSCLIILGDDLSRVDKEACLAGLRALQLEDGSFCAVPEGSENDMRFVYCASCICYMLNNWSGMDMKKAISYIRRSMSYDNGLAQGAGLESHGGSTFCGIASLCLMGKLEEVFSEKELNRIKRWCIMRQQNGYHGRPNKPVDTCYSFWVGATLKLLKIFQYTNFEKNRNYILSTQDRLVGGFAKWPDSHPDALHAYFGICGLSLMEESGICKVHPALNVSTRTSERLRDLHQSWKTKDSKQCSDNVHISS
molecule,measurement,setting,value
"CC(C)=CCC/C(C)=C/CC/C(C)=C/CC/C(C)=C/COP(=O)(O)OP(=O)(O)O [GGPP, geranylgeranyl pyrophosphate]",Km,GGTase-I [1]; GGTase-I KM for GGPP,0.003 µM
Nc1nc2c(ncn2[C@@H]2O[C@H](COP(=O)(O)OP(=O)(O)OP(=O)(O)O)[C@@H](O)[C@H]2O)c(=O)[nH]1 [GTP],effect of nucleotide on initial rate of RhoA geranylgeranylation,GGTase-I [2]; 3H-GGPP 9 μM,No difference was observed
same,effect of nucleotide on endpoint level of incorporated isoprenoid,GGTase-I [2]; incubation 2 hr,no significant difference
same,restoration of RhoA geranylgeranylation at saturating GTP,"RhoA; 5 μM SmgGDS-607, versus level in absence of SmgGDS-607, RhoA 3 μM",do not restore RhoA geranylgeranylation to the level observed in the absence of SmgGDS-607
same,concentration of GTP required to reach saturating RhoA geranylgeranylation,"RhoA; in the presence of 5 μM SmgGDS-607, RhoA 3 μM, GGTase-I 10 nM, 3H-GGPP 1.8 μM, 4 min",~ 3 μM
"RhoA G14V: constitutively active mutant, predominantly bound to GTP",co-immunoprecipitation of SmgGDS,SmgGDS,did not co-immunoprecipitate detectable amounts of SmgGDS
"RhoA T19N: dominant negative mutant of RhoA, predominantly nucleotide-free in cells",co-immunoprecipitation of SmgGDS-607,SmgGDS; versus wildtype RhoA,co-immunoprecipitates greater amounts of SmgGDS-607 than wildtype RhoA
dansyl-GCLVL [dansyl GCLVL],Km,GGTase-I [3]; [4],1.9 ± 0.8 µM
same,kcat,GGTase-I [3]; [4],0.046 ± 0.009 s⁻¹
dansyl-GCVLL,kcat,GGTase-I [1]; peptide substrate dansyl-GCVLL,0.051 s⁻¹
"SmgGDS-558: human SmgGDS 558-amino acid splice variant with 12 armadillo repeats (UniProt P52306–2) (protein, left off: His6-tev, end not stated, state not stated) MDNLSDTLKKLKITAVDKTEDSLEGCLDCLLQALAQNNTETSEKIQASGILQLFASLLTPQSSCKAKVANIIAEVAKNEFMRIPCVDAGLISPLVQLLNSKDQEVLLQTGRALGNICYDSHSLQAQLINMGVIPTLVKLLGIHCQNAALTEMCLVAFGNLAELESSKEQFASTNIAEELVKLFKKQIEHDKREMIFEVLAPLAENDAIKLQLVEAGLVECLLEIVQQKVDSDKEDDITELKTGSDLMVLLLLGDESMQKLFEGGKGSVFQRVLSWIPSNNHQLQLAGALAIANFARNDANCIHMVDNGIVEKLMDLLDRHVEDGNVTVQHAALSALRNLAIPVINKAKMLSAGVTEAVLKFLKSEMPPVQFKLLGTLRMLIDAQAEAAEQLGKNVKLVERLVEWCEAKDHAGVMGESNRLLSALIRHSKSKDVIKTIVQSGGIKHLVTMATSEHVIMQNEALVALALIAALELGTAEKDLESAKLVQILHRLLADERSAPEIKYNSMVLICALMGSECLHKEVQDLAFLDVVSKLRSHENKSVAQQASLTEQRLTVES",effect on GGTase-I activity with peptide substrate,GGTase-I [3],not significantly altered
"SmgGDS-607: human SmgGDS 607-amino acid splice variant with one additional armadillo repeat (UniProt P52306–1) (protein, left off: His6-tev, end not stated, state not stated) MDNLSDTLKKLKITAVDKTEDSLEGCLDCLLQALAQNNTETSEKIQASGILQLFASLLTPQSSCKAKVANIIAEVAKNEFMRIPCVDAGLISPLVQLLNSKDQEVLLQTGRALGNICYDSHEGRSAVDQAGGAQIVIDHLRSLCSITDPANEKLLTVFCGMLMNYSNENDSLQAQLINMGVIPTLVKLLGIHCQNAALTEMCLVAFGNLAELESSKEQFASTNIAEELVKLFKKQIEHDKREMIFEVLAPLAENDAIKLQLVEAGLVECLLEIVQQKVDSDKEDDITELKTGSDLMVLLLLGDESMQKLFEGGKGSVFQRVLSWIPSNNHQLQLAGALAIANFARNDANCIHMVDNGIVEKLMDLLDRHVEDGNVTVQHAALSALRNLAIPVINKAKMLSAGVTEAVLKFLKSEMPPVQFKLLGTLRMLIDAQAEAAEQLGKNVKLVERLVEWCEAKDHAGVMGESNRLLSALIRHSKSKDVIKTIVQSGGIKHLVTMATSEHVIMQNEALVALALIAALELGTAEKDLESAKLVQILHRLLADERSAPEIKYNSMVLICALMGSECLHKEVQDLAFLDVVSKLRSHENKSVAQQASLTEQRLTVES",inhibition of RhoA prenylation catalyzed by GGTase-I (overall statement),RhoA; in vitro radiolabel incorporation assay,completely inhibits RhoA prenylation
same,effect on GGTase-I activity with peptide substrate,GGTase-I [3],not significantly altered
